Measured values taken from ChEMBL document CHEMBL4270554, “Discovery of the cancer cell selective dual acting anti-cancer agent (Z)-2-(1H-indol-3-yl)-3-(isoquinolin-5-yl)acrylonitrile (A131)” (Eur J Med Chem, 2018).
Activity calls are given as the source filed them. The rule behind the calls is not given here.

Assays:
[1] = AUC (0 to infinity) in Wistar rat at 10 mg/kg, po by LC-MS/MS analysis; assay type: ADME, organism-based; set-up: dose 10 mg/kg, time infinity, route oral; conditions: in vivo
How it was run: (§1)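 Male Wistar rats (n = 3), single oral dose of 10 mg/kg HCl salt given as 1 mg/ml solution in 10% DMSO, 50% PEG400, 40% water pH 5. Blood drawn from catheter over 0–24 h into heparin tubes. Plasma spun off, stored at -80 °C, quantified by LC-MS/MS. Parameters by non-compartmental analysis, mean (SD).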

[2] = Solubility of the compound in 60% PEG400/40% water at pH 5 by HPLC analysis; assay type: physicochemical
How it was run: (§2)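 1 mg of HCl salt mixed with vehicle (0.5 mL total), target 1 mg/mL. Components added in order: organic solvent (DMSO, ethanol or NMP), then PEG400, then water, vortexing after each addition. Sonicated 15 min, left 3 h at room temperature, then centrifuged 5 min.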

[3] = Solubility of the compound in 10% EtOH/50% PEG400/40% water at pH 3.5 by HPLC analysis; assay type: physicochemical; how it was run: as §2
[4] = Solubility of the compound in 10% DMSO/50% PEG400/40% water at pH 5 by HPLC analysis; assay type: physicochemical; how it was run: as §2
[5] = AUC (0 to t) in Wistar rat at 2 mg/kg, iv by LC-MS/MS analysis; assay type: ADME, organism-based; conditions: in vivo
How it was run: (§3)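 Male Wistar rats (n = 3), intravenous dose of 2 mg/kg HCl salt as 1 mg/ml solution in 10% DMSO, 50% PEG400, 40% water pH 5. Catheter blood sampling over 0–4 h into heparin. Plasma separated, stored at -80 °C, measured by LC-MS/MS. Non-compartmental estimation, mean (SD).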

[6] = Terminal half life in Wistar rat at 2 mg/kg, iv by LC-MS/MS analysis; assay type: ADME, organism-based; conditions: in vivo, read-out: beta t1/2 (converted)
How it was run: (§4)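 Male Wistar rats, n = 3 per route, dosed with HCl salt as 1 mg/mL solution in 10% DMSO/50% PEG400/40% water pH 5. Doses 2 mg/kg iv or 10 mg/kg po. Heparinised blood sampled via catheter (0–4 h iv, 0–24 h po), plasma analysed by LC-MS/MS. Parameters derived by non-compartmental analysis.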

[7] = Tmax in Wistar rat at 10 mg/kg, po by LC-MS/MS analysis; assay type: ADME, organism-based; conditions: in vivo; how it was run: as §4
[8] = Solubility of the compound in 60% PEG400/40% water at pH 3.5 by HPLC analysis; assay type: physicochemical; how it was run: as §2
[9] = Oral bioavailability in Wistar rat at 10 mg/kg by LC-MS/MS analysis; assay type: ADME, organism-based; conditions: in vivo; how it was run: as §4
[10] = MRT in Wistar rat at 10 mg/kg, po by LC-MS/MS analysis; assay type: ADME, organism-based; conditions: in vivo; how it was run: as §4
[11] = Solubility of the compound in 10% DMSO/90% water at pH 5 by HPLC analysis; assay type: physicochemical; how it was run: as §2
[12] = AUC (0 to t) in Wistar rat at 10 mg/kg, po by LC-MS/MS analysis; assay type: ADME, organism-based; conditions: in vivo; how it was run: as §1
[13] = Solubility of the compound in 10% DMSO/50% PEG400/40% water at pH 3.5 by HPLC analysis; assay type: physicochemical; how it was run: as §2
[14] = MRT in Wistar rat at 2 mg/kg, iv by LC-MS/MS analysis; assay type: ADME, organism-based; conditions: in vivo; how it was run: as §4
[15] = Solubility of the compound in 10% NMP/50% PEG400/40% water at pH 5 by HPLC analysis; assay type: physicochemical; how it was run: as §2
[16] = AUC (0 to infinity) in Wistar rat at 2 mg/kg, iv by LC-MS/MS analysis; assay type: ADME, organism-based; set-up: dose 2 mg/kg, time infinity, route intravenous; conditions: in vivo; how it was run: as §3
[17] = Solubility of the compound in 10% DMSO/90% water at pH 7 by HPLC analysis; assay type: physicochemical; how it was run: as §2
[18] = Solubility of the compound in 60% PEG400/40% water at pH 7 by HPLC analysis; assay type: physicochemical; how it was run: as §2
[19] = Solubility of the compound in 10% DMSO/90% water at pH 3.5 by HPLC analysis; assay type: physicochemical; how it was run: as §2
[20] = Solubility of the compound in 10% NMP/50% PEG400/40% water at pH 3.5 by HPLC analysis; assay type: physicochemical; how it was run: as §2
[21] = Half life in Wistar rat at 10 mg/kg, po by LC-MS/MS analysis; assay type: ADME, organism-based; conditions: in vivo
How it was run: (§5)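 Male Wistar rats dosed orally at 10 mg/kg with HCl salt as solution in 10% DMSO, 50% PEG400, 40% water pH 5. Catheter blood over 0-24 h into heparin, plasma by LC-MS/MS. Non-compartmental PK; n = 3, mean (SD).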

[22] = Solubility of the compound in 10% EtOH/50% PEG400/40% water at pH 5 by HPLC analysis; assay type: physicochemical; how it was run: as §2
[23] = Cmax in Wistar rat at 10 mg/kg, po by LC-MS/MS analysis; assay type: ADME, organism-based; set-up: dose 10 mg/kg, route oral; conditions: in vivo; how it was run: as §5
HCT-15 = assay: Antitumor activity against human HCT15 cells xenografted in BALB/c athymic nu/nu mouse assessed as tumor growth inhibition at 60 mg/kg, iv bid administered every 4 days; assay type: functional, organism-based
How it was run: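 Female BALB/c nu/nu mice bearing subcutaneous HCT15 xenografts (groups of 6). Paclitaxel 60 mg/kg given via tail vein twice every 4 days in ethanol:Tween 80:5% glucose (5:15:80). Tumor volumes tracked; mean ± SEM, two-way ANOVA vs vehicle.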

hTERT-BJ [24] = assay: Cell cycle arrest in human hTERT-BJ cells transformed with hTert, small t, shRNAs against p53 and pRb and H-RasV12-ER assessed as accumulation at sub-G1 phase at 5 uM after 48 hrs; assay type: functional, cell-based
How it was run: (§6)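 Isogenic normal and fully transformed BJ fibroblasts (hTert, small t, shRNAs to p53 and pRb, H-RasV12-ER) exposed to 5 μM for 48 h. Percentage of cells in sub-G1 phase determined as a cell death measure.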

hTERT-BJ [25] = assay: Inhibition of mitotic progression in human hTERT-BJ cells transformed with hTert, small t, shRNAs against p53 and pRb and H-RasV12-ER assessed as increase in phosphorylated histone H3 (Ser10) level at 5 uM after 24 hrs by immunoblot analysis relative to control; assay type: functional
How it was run: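 Fully transformed BJ fibroblasts (hTert, small t, shRNAs to p53 and pRb, H-RasV12-ER) treated 24 h at 5 μM. Immunoblot protocol as for HeLa. pH3 (Ser10) band intensity expressed as fold of DMSO control; under 2-fold counted as insignificant.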

BJ = assay: Cell cycle arrest in human BJ cells assessed as accumulation at sub-G1 phase at 5 uM after 48 hrs; assay type: cell-based; how it was run: as §6
hTERT-BJ [26] = assay: Induction of autophagy in human hTERT-BJ cells transformed with hTert, small t, shRNAs against p53 and pRb and H-RasV12-ER assessed as increase in LC3-2 to LC3-1 ratio at 5 uM after 24 hrs by immunoblot analysis relative to control; assay type: functional
How it was run: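 Fully transformed BJ fibroblasts (hTert, small t, shRNAs to p53 and pRb, H-RasV12-ER) grown at 37 °C, 5% CO2 in 10% FBS medium; treated 24 h at 5 μM. Triton lysis, 14% SDS-PAGE, LC3 immunoblot; LC3-II/LC3-I band ratio relative to DMSO-treated control, under 2-fold induction deemed insignificant.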

With Cl.N#C/C(=C\c1cccc2cnccc12)c1c[nH]c2ccccc12 the AUC(0-inf) [1] was 1770 ng·h/mL, the solubility [2] was 940 µg/mL and the solubility [3] was 1300 µg/mL. The solubility [4] was 1200 µg/mL, the AUC(0-t) [5] was 820 ng·h/mL and the half-life [6] was 21.6 min. The Tmax [7] was 43.2 min, the solubility [8] was 1060 µg/mL and the bioavailability [9] was 43%. The MRT [10] was 113 min, the solubility [11] was 6 µg/mL and the AUC(0-t) [12] was 1690 ng·h/mL. For the same compound, the solubility [13] was 966 µg/mL, the MRT [14] was 17.4 min and the solubility [15] was 1170 µg/mL. For the same compound, the AUC(0-inf) [16] was 822 ng·h/mL, the solubility [17] was 3 µg/mL and the solubility [18] was 869 µg/mL. The solubility [19] was 7 µg/mL, the solubility [20] was 1220 µg/mL and the half-life [21] was 96 min. It also gave a solubility [22] of 741 µg/mL and a Cmax [23] of 1130 ng/mL.

With CC(=O)O[C@H]1C(=O)[C@@]2(C)[C@H]([C@H](OC(=O)c3ccccc3)[C@]3(O)C[C@H](OC(=O)[C@H](O)[C@@H](NC(=O)c4ccccc4)c4ccccc4)C(C)=C1C3(C)C)[C@]1(OC(C)=O)CO[C@@H]1C[C@@H]2O the TGI (HCT-15) was “inactive”.

For N#C/C(=C\c1cccc2cnccc12)c1c[nH]c2ccc(OCCCN3CCCC3)cc12, the Activity (hTERT-BJ [24]) was “inactive”, the “fold change (FC)” value (hTERT-BJ [25]) was 0.9 and the Activity (BJ) was “Non-Toxic”. The “fold change (FC)” value (hTERT-BJ [26]) was 6.
